Laboratory results reported in ChEMBL document CHEMBL1671684, “In vitro resistance profile of the hepatitis C virus NS3/4A protease inhibitor TMC435” (Antimicrob Agents Chemother, 2010).
Activity calls are given as the source filed them. The calls are words filed in the database; no cut-off is given here.

How the values were obtained:
[1] = tested on: Hepatitis C virus; test: Ratio of EC50 for Hepatitis C virus subtype 1b expressing NS3 Q41R mutant to EC50 for Hepatitis C virus subtype 1b expressing WT NS3 infected in HuH7 cells after 48 hrs by luciferase reporter assay; format: functional, Hepacivirus hominis, genotype 1b, Huh-7
How it was run: (§1)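 Transient replicon assay: site-directed single or multiple NS3 mutations engineered into genotype 1b (con1, clone ET) subgenomic bicistronic replicon with luciferase reporter and adaptive mutations E1202G, T1280I, K1846T. Huh7-lunet cells electroporated with 10 μg wild-type or mutant replicon RNA, seeded 4,000 cells/well with nine-point inhibitor dilution; 48 h, 37°C, 5% CO2; luminescence read-out. EC50 as median of individual experiments; fold change versus parental replicon EC50.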

[2] = tested on: Hepatitis C virus; test: Antiviral activity against Hepatitis C virus subtype 1b expressing NS3 F43V mutant infected in HuH7 cells after 48 hrs by luciferase reporter assay; format: functional, organism-based, Hepacivirus hominis; details: genotype 1b, Huh-7, 48 h
How it was run: (§2)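 Genotype 1b con1 subgenomic bicistronic replicon (clone ET) with luciferase reporter and adaptive mutations E1202G, T1280I, K1846T, carrying site-directed NS3 single or double mutations. 10 μg wild-type or mutant replicon RNA electroporated into Huh7-lunet cells, seeded 4,000 cells/well over a nine-point inhibitor dilution series, 48 h at 37°C, 5% CO2, then luminescence read. EC50 taken as median of individual experiments; fold change relative to parental replicon EC50.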

[3] = tested on: Hepatitis C virus; test: Ratio of EC50 for Hepatitis C virus subtype 1b expressing NS3 F43I mutant to EC50 for Hepatitis C virus subtype 1b expressing WT NS3 infected in HuH7 cells after 48 hrs by luciferase reporter assay; format: functional, Hepacivirus hominis, genotype 1b, Huh-7; how it was run: as §1
[4] = tested on: Hepatitis C virus; test: Ratio of EC50 for Hepatitis C virus subtype 1b expressing NS3 Q80R mutant to EC50 for Hepatitis C virus subtype 1b expressing WT NS3 infected in HuH7 cells after 48 hrs by luciferase reporter assay; format: functional, Hepacivirus hominis, genotype 1b, Huh-7; how it was run: as §1
[5] = tested on: Hepatitis C virus; test: Antiviral activity against Hepatitis C virus subtype 1a infected in human assessed as suppression of viral RNA level at 200 mg administered SID for 5 days measured after 3 days last postdose; format: functional, organism-based; details: Hepacivirus hominis
[6] = tested on: Hepatitis C virus; test: Antiviral activity against Hepatitis C virus subtype 2a JFH1 infected in HuH7.5 cells assessed as occurrence of the viral-induced CPE at 4000 nM after 3 days by luciferase reporter assay; format: functional, organism-based; details: Hepacivirus hominis
[7] = tested on: Hepatitis C virus; test: Antiviral activity against Hepatitis C virus subtype 2a JFH1 infected in HuH7.5 cells assessed as viral RNA replication after initial decline at 4000 nM after 3 days by TaqMan RT-PCR; format: functional, organism-based; details: Hepacivirus hominis
[8] = tested on: Hepatitis C virus; test: Antiviral activity against Hepatitis C virus subtype 1b expressing NS3 Q80L mutant infected in HuH7 cells after 48 hrs by luciferase reporter assay; format: functional, organism-based, Hepacivirus hominis; details: genotype 1b, Huh-7, 48 h; how it was run: as §2
[9] = Inhibition of Hepatitis C virus subtype 4a NS3/4A protease
[10] = tested on: Hepatitis C virus; test: Antiviral activity against Hepatitis C virus subtype 1b expressing NS3 R109K mutant infected in HuH7 cells after 48 hrs by luciferase reporter assay; format: functional, organism-based, Hepacivirus hominis; details: genotype 1b, Huh-7, 48 h; how it was run: as §2
[11] = tested on: Hepatitis C virus; test: Antiviral activity against Hepatitis C virus subtype 1b expressing NS3 D168G mutant infected in HuH7 cells after 48 hrs by luciferase reporter assay; format: functional, organism-based, Hepacivirus hominis; details: genotype 1b, Huh-7, 48 h; how it was run: as §2
[12] = tested on: Hepatitis C virus; test: Antiviral activity against Hepatitis C virus subtype 1b expressing NS3 Q80R and D168E mutant infected in HuH7 cells after 48 hrs by luciferase reporter assay; format: functional, organism-based, Hepacivirus hominis; details: genotype 1b, Huh-7, 48 h; how it was run: as §2
[13] = tested on: Hepatitis C virus; test: Antiviral activity against Hepatitis C virus infected in HuH7 cells assessed as cell viability at 10 times EC50 after 2 to 3 weeks by neutral red assay in presence of 1,000 ug/ml G418; format: functional, organism-based; details: Hepacivirus hominis; Huh-7
How it was run: (§3)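 Huh7-Luc genotype 1b (con1, clone ET) replicon cells, 20,000 per 10-cm dish in DMEM with 1,000 μg/ml G418. Cells got one inhibitor or a two-inhibitor combination, dosed as multiples of each inhibitor's EC50 from a genotype 1b luciferase replicon assay. Held at 37°C, 5% CO2, with medium plus compound refreshed twice weekly. After 2–3 weeks, surviving colonies were stained with neutral red and counted. Three independent experiments.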

[14] = Inhibition of Hepatitis C virus subtype 5a NS3/4A protease
[15] = tested on: Hepatitis C virus; test: Antiviral activity against Hepatitis C virus subtype 1b expressing NS3 V170A mutant infected in HuH7 cells after 48 hrs by luciferase reporter assay; format: functional, organism-based, Hepacivirus hominis; details: genotype 1b, Huh-7, 48 h; how it was run: as §2
[16] = tested on: Hepatitis C virus; test: Antiviral activity against Hepatitis C virus subtype 1b expressing NS3 S138T mutant infected in HuH7 cells after 48 hrs by luciferase reporter assay; format: functional, organism-based, Hepacivirus hominis; details: genotype 1b, Huh-7, 48 h; how it was run: as §2
[17] = tested on: Hepatitis C virus; test: Antiviral activity against Hepatitis C virus infected in HuH7 cells assessed as cell viability at 2.5 times EC50 after 2 to 3 weeks by neutral red assay in presence of 1,000 ug/ml G418; format: functional, organism-based; details: Hepacivirus hominis; Huh-7; how it was run: as §3
[18] = tested on: Hepatitis C virus; test: Antiviral activity against Hepatitis C virus subtype 1b expressing NS3 V36L mutant infected in HuH7 cells after 48 hrs by luciferase reporter assay; format: functional, organism-based, Hepacivirus hominis; details: genotype 1b, Huh-7, 48 h; how it was run: as §2
[19] = tested on: Hepatitis C virus; test: Ratio of EC50 for Hepatitis C virus subtype 1b expressing NS3 D168Y mutant to EC50 for Hepatitis C virus subtype 1b expressing WT NS3 infected in HuH7 cells after 48 hrs by luciferase reporter assay; format: functional, Hepacivirus hominis, genotype 1b, Huh-7; how it was run: as §1
[20] = Inhibition of Hepatitis C virus subtype 1a NS3/4A protease
[21] = Inhibition of Hepatitis C virus subtype 6a NS3/4A protease
[22] = Inhibition of Hepatitis C virus subtype 3a NS3/4A protease
[23] = tested on: Hepatitis C virus; test: Ratio of EC50 for Hepatitis C virus subtype 1b expressing NS3 A156V mutant to EC50 for Hepatitis C virus subtype 1b expressing WT NS3 infected in HuH7 cells after 48 hrs by luciferase reporter assay; format: functional, Hepacivirus hominis, genotype 1b, Huh-7; how it was run: as §2
[24] = tested on: Hepatitis C virus; test: Antiviral activity against Hepatitis C virus subtype 2a JFH1 infected in HuH7.5 cells assessed as reduction in cellular viral RNA levels normalized to RPL13A RNA levels at 500 nM after 3 days by TaqMan RT-PCR; format: functional, organism-based; details: Hepacivirus hominis
[25] = tested on: Hepatitis C virus; test: Antiviral activity against Hepatitis C virus subtype 1b expressing NS3 Q41R mutant infected in HuH7 cells after 48 hrs by luciferase reporter assay; format: functional, organism-based, Hepacivirus hominis; details: genotype 1b, Huh-7, 48 h; how it was run: as §2
[26] = tested on: Hepatitis C virus; test: Ratio of EC50 for Hepatitis C virus subtype 1b expressing NS3 R155M mutant to EC50 for Hepatitis C virus subtype 1b expressing WT NS3 infected in HuH7 cells after 48 hrs by luciferase reporter assay; format: functional, Hepacivirus hominis, genotype 1b, Huh-7; how it was run: as §1
[27] = tested on: Hepatitis C virus; test: Antiviral activity against Hepatitis C virus subtype 1b expressing WT NS3 infected in HuH7 cells after 48 hrs by luciferase reporter assay; format: functional, organism-based, Hepacivirus hominis; details: genotype 1b, Huh-7, 48 h
How it was run: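 Huh7-lunet cells were electroporated with 10 μg wild-type genotype 1b subgenomic replicon RNA (clone ET; luciferase reporter; E1202G, T1280I, K1846T). They were seeded at 4,000 cells/well over a nine-point compound dilution series. After 48 h at 37°C, 5% CO2, luciferase reagent was added 1:1, followed by 10–20 min in the dark and a luminescence read. EC50 is the median of individual-experiment EC50s.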

[28] = tested on: Hepatitis C virus; test: Antiviral activity against Hepatitis C virus subtype 2a JFH1 infected in HuH7.5 cells assessed as viral RNA replication after initial decline at 500 nM after 3 days by TaqMan RT-PCR; format: functional, organism-based; details: Hepacivirus hominis

Structure (SMILES) | Ratio EC50 [1] | EC50 [2] [nM] | Ratio EC50 [3] | Ratio EC50 [4] | EC50 [8] [nM] | EC50 [10] [nM] | EC50 [11] [nM] | EC50 [12] [nM] | EC50 [15] [nM] | EC50 [16] [nM] | EC50 [18] [nM] | Ratio EC50 [19] | Ratio EC50 [23] | EC50 [25] [nM] | Ratio EC50 [26] | EC50 [27] [nM] | other results
COc1ccc2c(O[C@@H]3C[C@H]4C(=O)N[C@]5(C(=O)NS(=O)(=O)C6CC6)C[C@H]5/C=C\CCCCN(C)C(=O)[C@@H]4C3)cc(-c3nc(C(C)C)cs3)nc2c1C [SIMEPREVIR] | 1.7 | 626 | 89 | 6.9 | 12 | 11 | 42 | 5900 | 22 | 77 | 18 | 666 | 177 | 18 | 0.4 | 11 | inhibition [5]: Active; inhibition [6]: Active; inhibition [7]: inactive; IC50 [9]: < 13 nM; inhibition [13]: inactive; IC50 [14]: < 13 nM; inhibition [17]: inactive; Ki [20]: 0.4 nM; IC50 [21]: < 13 nM; IC50 [22]: 37 nM; inhibition [24]: Active; inhibition [28]: inactive
CC(C)(C)NC(=O)N[C@H](C(=O)N1C[C@H]2[C@@H]([C@H]1C(=O)NC(CC1CCC1)C(=O)C(N)=O)C2(C)C)C(C)(C)C (stereo partly drawn) [BOCEPREVIR] | – | 527 | 1.1 | 0.5 | 133 | 33 | 63 | 62 | 1550 | 16 | 110 | 2.4 | 75 | – | 5.7 | 148 | –
CCC[C@H](NC(=O)[C@@H]1[C@H]2CCC[C@H]2CN1C(=O)[C@@H](NC(=O)[C@@H](NC(=O)c1cnccn1)C1CCCCC1)C(C)(C)C)C(=O)C(=O)NC1CC1 [TELAPREVIR] | – | – | – | 0.6 | – | 66 | – | – | – | – | 300 | 1.2 | 112 | – | 14 | 150 | –
COc1ccc2c(O[C@@H]3C[C@H]4C(=O)N[C@]5(C(=O)O)C[C@H]5/C=C\CCCCC[C@H](NC(=O)OC5CCCC5)C(=O)N4C3)cc(-c3csc(NC(C)C)n3)nc2c1 [CILUPREVIR] | 2.8 | 0.4 | 0.5 | 1.6 | – | 1.4 | 35 | 87 | – | 0.5 | 1.4 | 2488 | 2085 | 2.3 | 68 | 0.8 | –
